Shown are actives, neighbours in structure and some others; about 2.9% of the full set was active somewhere.
PAX8 inh HTS = PAX8 transcriptional activity inhibition. AID 652154. hit rate 1.2% among 360,000. RMG-I TPO-luciferase reporter, SteadyGlo, 24 h. inhibition, % at 12.6 µM;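 active = mean replicate inhibition at least 60% with every replicate also reaching 60%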;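 also: luciferase light reporting Pax8 driven TPO promoter activity; plate controls were median of neutral control wells for no effect and mitoxantrone controls for full effect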
CDK5 inh = blocks human CDK5/p35 kinase activity. hit rate 0.01% among 330,000. inhibition, % at 10 µM. Recombinant CDK5/p35, ADP-Glo luminescence, 60 min;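 active = highest replicate inhibition of at least 50% and at least 75% of replicates reaching 50%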;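 also: plate controls were DMSO neutral control for no effect and GW8510 at 10 µM for full effect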
Target sequence (Q00535 whole entry, looked up): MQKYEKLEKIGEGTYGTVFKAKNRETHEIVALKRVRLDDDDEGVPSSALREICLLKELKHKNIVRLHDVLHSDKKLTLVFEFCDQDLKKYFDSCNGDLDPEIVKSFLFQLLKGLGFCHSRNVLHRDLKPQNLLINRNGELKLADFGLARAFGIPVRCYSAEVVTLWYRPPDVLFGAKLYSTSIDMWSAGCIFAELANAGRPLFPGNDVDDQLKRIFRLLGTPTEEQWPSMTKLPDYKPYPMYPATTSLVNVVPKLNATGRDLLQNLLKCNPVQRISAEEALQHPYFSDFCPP
Target sequence (Q15078 whole entry, looked up): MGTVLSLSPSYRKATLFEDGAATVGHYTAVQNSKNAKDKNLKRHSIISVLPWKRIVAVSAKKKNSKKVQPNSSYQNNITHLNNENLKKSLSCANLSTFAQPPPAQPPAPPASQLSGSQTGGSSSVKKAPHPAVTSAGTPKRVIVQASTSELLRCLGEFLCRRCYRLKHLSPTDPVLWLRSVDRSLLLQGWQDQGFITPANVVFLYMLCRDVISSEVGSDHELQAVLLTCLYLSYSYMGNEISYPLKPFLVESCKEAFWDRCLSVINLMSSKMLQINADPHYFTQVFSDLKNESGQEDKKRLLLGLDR
HIV Env fusion = blocks HIV Env-driven cell-cell fusion; HeLa-JRFL Env/CEM21 cell fusion, luciferase; inhibition, % at 12.3 µM; hit rate 1.1% among 360,000; AID 651610;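 active = mean replicate inhibition score of at least 50 and every replicate individually at or above 50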;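 also: 0% = plate neutral controls and 100% = maraviroc near 300 nM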
GSIS activator = primary screen for activators of insulin secretion dependent on glucose, INS-1E cells, GLuc reporter luminescence | INS-1E GLuc reporter insulin secretion, 2-3 h | activation, % at 16.6 µM | hit rate 0.61% among 370,000 | AID 743287;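 active = lowest replicate activation of at least 40%, so every replicate reaches that level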;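 also: 0% = median of neutral control wells and 100% = median of IBMX positive control wells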
dFosB act = mouse delta FosB homodimer activation; P13346; purified delta FosB, TAMRA-CDK5 oligo fluorescence polarization; percent of positive-control signal above neutral wells; activation, % at 25 µM; hit rate 0.99% among 340,000;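 active = mean activation above about 17%, with every replicate also reaching it, limit read from the data, passing the limit was not always enough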
Cneo AK release = causes C. neoformans cell lysis. AID 651654. hit rate 0.2% among 360,000. lysis activity, % at 15 µM. adenylate kinase release luminescence, 4 h; normalised: neutral wells 0, clomiphene wells 100;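 active = mean lysis activity across replicates of at least 80%, whatever share of replicates individually reach that level; inactive = mean lysis activity below 80%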
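Assay system: C. neoformans cells. Amount: yeast cell density of 5 × 10^6 cells/mL. Technique: AK luminescence. Buffer or medium: YPD. Times: static 4 h at 37 °C with compound, 1 h detection. Dosing: single-point compound dose. Read-out: lysis from increased AK signal.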
Starred values were filed as active, the others as inactive; . = not tested or not shown; [ ] = another dose, or the depositor's remark.

SMILES	PAX8 inh HTS	CDK5 inh	HIV Env fusion	GSIS activator	dFosB act	Cneo AK release
COc1ccc(NC(=O)CSc2nnnn2-c2ccc(OC)cc2)cc1	-11	0	-59	.	2	4
CCCn1c(C)cc(C)c(C#N)c1=O	.	1	.	43*	7	.
Cc1cc(OCC(=O)NCC(c2cccs2)N2CCOCC2)ccc1C(C)C (stereo not given)	3	-1	59*	-51	-9	3
C=C1CCN([C@@H](Cc2ccccc2)C(=O)NCCC(C)C)S(=O)(=O)c2ccccc21	-4	0	84*	-31	2	0
Cc1noc(C)c1S(=O)(=O)Nc1ccc2c(c1)C(=O)N([C@H](C)CO)C[C@H](C)[C@@H](CN(C)C(=O)Nc1ccc(C(F)(F)F)cc1)OCCCC[C@H](C)O2	86*	.	44[16.7 µM]	-10	.	2
COc1ccccc1NC(=O)N1CC(=O)N2[C@H](CO)[C@H](c3ccc(C#CC(C)C)cc3)[C@H]2C1	-7	.	.	-16	.	.
Cc1noc(C)c1S(=O)(=O)Nc1ccc2c(c1)C(=O)N([C@H](C)CO)C[C@@H](C)[C@@H](CN(C)Cc1ccncc1)OCCCC[C@@H](C)O2	-9	.	-11[16.7 µM]	-3	.	-2
C[C@@H]1CCCCO[C@H](CN(C)Cc2ccccc2)[C@@H](C)CN([C@H](C)CO)C(=O)c2cc(NC(=O)Nc3ccc(F)cc3)ccc2O1	-6	.	-1[16.7 µM]	-15	.	4
CCN(CC(=O)Nc1cccc(OC)c1)c1ncnc2sc(C)c(C)c12	8	-1	58*	-31	2	3
C[C@H]1CN([C@@H](C)CO)C(=O)c2cc(NC(=O)c3ccncc3)ccc2O[C@H]1CN(C)C(=O)Nc1ccc(C(F)(F)F)cc1	0	.	-30[16.7 µM]	10	.	5
COc1cccc(S(=O)(=O)N[C@@H]2CC[C@H](CCN)O[C@H]2CO)c1	14	.	66*[16.7 µM]	19	.	-5
O=C(OCc1ccccc1)N(CCCCN(CCCNCc1ccccc1)C(=O)OCc1ccccc1)CCCNCc1ccccc1	98*	0	2	22	0	.
O=C(Nc1ccc2c(c1)[C@H]1C[C@H](CC(=O)N3CCc4ccccc4C3)O[C@@H](CO)[C@H]1O2)C1CCOCC1	9	.	-10[16.7 µM]	6	.	2
O=C(Nc1ccc(Cl)c(Cl)c1)c1ccncc1	-36	1	-315	.	-8	-1
CN(C)c1ccc(/C=C/c2ccc3ccccc3[n+]2C)cc1	-4	12	.	-49	96*	-4
C[C@H]1CN([C@@H](C)CO)C(=O)c2cc(C#Cc3ccccc3)cnc2O[C@@H]1CN(C)S(=O)(=O)c1ccccc1F	17	.	-41[16.7 µM]	-19	.	50
Cc1cccc(NC(=O)c2ccccc2NC(=O)Cc2ccccc2)c1C	.	0	.	-3	-5	-5
O=C(Nc1cccc(-c2nc3ccccc3s2)c1)c1cc(-n2cnnc2)ccc1Cl	.	-2	.	.	-6	0
COc1cc2c(oc(=O)c3cc(C)cc(OC)c32)c2c(C3OC(C)C(O)C(C)(O)C3O)ccc(O)c12 (stereo not given)	.	1	56*	.	-19	.
C[C@@H]1CN([C@H](C)CO)C(=O)c2cc(NC(=O)Nc3ccc(C(F)(F)F)cc3)ccc2O[C@@H](C)CCCCO[C@@H]1CN(C)Cc1ccc2c(c1)OCO2	89*	.	41[16.7 µM]	27	.	2
Cc1cc(C(=O)Nc2ccc3c(c2)C(=O)N(C)[C@H]2CC[C@@H](CC(=O)O)O[C@H]2CO3)no1	-1	.	18[16.7 µM]	5	.	4
CCCN1C(=O)C(O)(C/C(C)=N/O)c2ccccc21 (stereo not given)	.	0	.	50*	11	3
CCCCc1c(Cc2cccc(F)c2)ncn1CCc1ccccc1OC	11	.	33	123*	.	.
C[C@H](CO)N1C[C@H](C)[C@H](CN(C)S(=O)(=O)c2ccc(Cl)cc2)OCCCC[C@H](C)Oc2ccc(NC(=O)c3ccncc3)cc2C1=O	-4	.	-18[16.7 µM]	-11	.	-1

Bioassay records: PubChem, Broad Institute
